According to ChEMBL document CHEMBL1765063, “Synthesis and anti-melanogenic activity of hydroxyphenyl benzyl ether analogues” (Bioorg Med Chem, 2011):

Experiments:
B16 [1] = test: Inhibition of alpha-MSH-induced melanin synthesis in mouse B16 cells grown in a 5% CO2-95% air atmosphere at 10 uM after 3 days; assay type: functional; conditions: B16, 72 h
Outline: (§1)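 Mouse B16 melanoma cells seeded at 2.5×10^3 per well in DMEM with 10% FBS and grown 1 day at 37 °C. α-MSH was added together with compound at various concentrations, then cells were incubated 3 days at 37 °C. Absorbance at 405 nm was read against a synthetic melanin standard curve (melanin dissolved in 0.85 N KOH). IC50 is the mean of triplicate determinations.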

[2] = target: T1, Tyrosinase (Mus musculus) (UniProt P11344); test: Inhibition of tyrosinase activity in alpha-MSH-stimulated mouse B16 cells at 100 uM using L-tyrosine as substrate; assay type: cell-based
T1 sequence (whole entry): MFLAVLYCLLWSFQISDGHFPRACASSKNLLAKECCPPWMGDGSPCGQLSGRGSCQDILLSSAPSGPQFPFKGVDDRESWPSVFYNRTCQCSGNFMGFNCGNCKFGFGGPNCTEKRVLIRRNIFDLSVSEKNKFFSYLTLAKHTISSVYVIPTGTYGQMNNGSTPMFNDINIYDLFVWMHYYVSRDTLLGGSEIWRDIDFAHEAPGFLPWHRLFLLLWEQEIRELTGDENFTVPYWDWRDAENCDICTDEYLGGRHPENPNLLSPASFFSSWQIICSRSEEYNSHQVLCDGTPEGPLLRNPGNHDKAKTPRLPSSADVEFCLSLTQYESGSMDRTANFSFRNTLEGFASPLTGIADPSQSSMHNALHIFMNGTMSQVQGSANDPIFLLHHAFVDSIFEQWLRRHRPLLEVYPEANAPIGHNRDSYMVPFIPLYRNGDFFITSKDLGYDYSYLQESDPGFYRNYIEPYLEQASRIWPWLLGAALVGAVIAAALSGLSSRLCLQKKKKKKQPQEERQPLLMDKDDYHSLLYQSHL
Outline: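 Enzyme source: B16 cells stimulated 48 h with 10 nM α-MSH, sonicated on ice and centrifuged. Supernatant dialysed against 50 mM sodium phosphate, pH 6.8. Compound preincubated with the cell-free enzyme, then 5 mM L-tyrosine added as substrate. Initial rate of dopachrome formation followed at 475 nm. One unit converts 1 nmol L-tyrosine per min.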

[3] = system: Radical scavenging activity; test: Antioxidant activity assessed as DPPH free radical scavenging activity at 100 uM after 30 mins; assay type: functional
Outline: (§2)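 Compounds in ethanol mixed 1:1 by volume with 200 µM DPPH stock (stock concentration). Shaken 30 min at room temperature, absorbance read at 517 nm. Percent scavenging taken against DPPH without compound, blank-corrected. Screening done at 100 µM final. […] Triplicate runs, vitamin C as positive control.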

[4] = system: Radical scavenging activity; test: Antioxidant activity assessed as DPPH free radical scavenging activity after 30 mins; assay type: functional; outline: as §2
B16 [5] = test: Inhibition of alpha-MSH-induced melanin synthesis in mouse B16 cells grown in a 5% CO2-95% air atmosphere after 3 days; assay type: functional, cell-based; conditions: B16, 72 h; outline: as §1
Tyrosinase = target: T2, Tyrosinase (Mus musculus, UniProt P11344); test: Inhibition of tyrosinase activity in alpha-MSH-stimulated mouse B16 cells using L-tyrosine as substrate; assay type: cell-based
T2 sequence (P11344 whole entry): T1 sequence (whole entry)
Outline: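 Enzyme source: B16 cells stimulated 48 h with 10 nM α-MSH, sonicated on ice and centrifuged. Supernatant dialysed against 50 mM sodium phosphate, pH 6.8. Compound preincubated with the cell-free enzyme, then 5 mM L-tyrosine added as substrate. One unit converts 1 nmol L-tyrosine per min.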

Compound	inhibition [2] [%]	EC50 [4] [µM]	IC50 (B16 [5]) [µM]	IC50 (Tyrosinase) [µM]	inhibition at 10 µM (B16 [1]) [%]	inhibition [3] [%]
Oc1cc(OCc2ccc(Cl)c(Cl)c2)cc(OCc2ccc(Cl)c(Cl)c2)c1	0	–	–	–	4	17
Oc1ccc(OCc2ccccc2Cl)cc1	0	113	–	–	55	46.5
O=C1O[C@H]([C@@H](O)CO)C(O)=C1O [ASCORBIC ACID]	–	26.2	–	–	–	93.9
Oc1cc(OCc2ccccc2Cl)cc(OCc2ccccc2Cl)c1	3.5	–	–	–	33	15.6
CC(=O)Oc1cc(O)cc(OCc2ccc(Cl)c(Cl)c2)c1	–	–	–	–	–	8
Oc1ccc(OCc2ccc(F)cc2)cc1	1.5	102	–	–	42	48.2
Oc1ccc(OCc2ccc(Cl)c(Cl)c2)cc1	9.5	–	1.87	–	87	33.2
COc1cc(COc2cc(O)cc(OCc3cc(OC)cc(OC)c3)c2)cc(OC)c1	0	–	–	–	6	27.4
OC[C@H]1O[C@@H](Oc2ccc(O)cc2)[C@H](O)[C@@H](O)[C@@H]1O [ARBUTIN]	–	–	99	–	–	–
COc1cc(COc2cc(O)cc(OC(C)=O)c2)cc(OC)c1	–	–	–	–	–	1.7
COc1cc(COc2ccc(O)cc2)cc(OC)c1	0	76.3	1.93	–	> 100	54.1
Oc1cc(OCc2ccc(F)cc2)cc(OCc2ccc(F)cc2)c1	5.5	–	–	–	12	21.2

Further lines, with some results ahead:

inhibition [2] [%]	EC50 [4] [µM]	IC50 (B16 [5]) [µM]	IC50 (Tyrosinase) [µM]	Compound	inhibition at 10 µM (B16 [1]) [%]	inhibition [3] [%]
27.5	129	–	–	COc1cc(COc2cc(O)cc(O)c2)cc(OC)c1	19	46.8
55.5	140	–	90	Oc1cc(O)cc(OCc2ccc(F)cc2)c1	14	46.6
45.5	165	–	–	Oc1cc(O)cc(OCc2ccccc2Cl)c1	11	42.8
70.5	119	–	54.7	Oc1cc(O)cc(OCc2cccc(Cl)c2)c1	18	49
66	–	–	66.4	Oc1cc(O)cc(OCc2ccc(Cl)c(Cl)c2)c1	15	37.3
1	76.8	1.83	–	Oc1ccc(OCc2cccc(Cl)c2)cc1	78	54.7
1.5	–	–	–	Oc1cc(OCc2cccc(Cl)c2)cc(OCc2cccc(Cl)c2)c1	21	22.1
